Results collected from several papers.
Lines come from different studies, so protocols differ. ≈ marks a conversion by molar mass, not a printed value.

| SMILES | tested on | test | test system | conditions | endpoint | value |
| --- | --- | --- | --- | --- | --- | --- |
| O=C(O)c1cn(C2CC2)c2cc(N3CCNCC3)c(F)cc2c1=O | Bacillus subtilis | microbial growth | ATCC6051 |  | MIC | 2 µM |
| Cc1nn(-c2ccccc2)c2c1C(c1ccc(Cl)cc1)N(C(=O)c1ccncc1)N2 (stereo not shown) | Cryptococcus neoformans | microbial growth |  | clinical isolate | MIC | 32 µg/mL |
| Nc1ccc(/C=C/C(=O)N2CCc3c(oc4c(-c5ccc(F)cc5)cc(-c5ccc(C(=O)N6C[C@@H]7[C@H](C6)C7(F)F)nn5)cc34)C2)cn1 | ASPC1 | cell growth or viability, CCK-8 |  | 72 h | IC50 | 260 nM |
| COc1cc2nc(N3CCN(C(=O)C4COc5ccccc5O4)CC3)nc(N)c2cc1OC (stereo not shown) | CNE-2 | cell growth or viability, MTT |  | 48 h | IC50 | 30700 nM |
| O=C1C(Br)=C(Br)C(=O)c2ccccc21 | Nakaseomyces glabratus | microbial growth, broth dilution | ATCC2001 | 24 h | MIC | 6.25 µg/mL |
| Cc1nn(-c2ccccc2)c2c1C(c1cncs1)N(C(=O)c1ccncc1)N2 (stereo not shown) | Cryptococcus neoformans | microbial growth |  | clinical isolate | MIC | 64 µg/mL |
| C=CC(=O)N1CCN(c2nc(=O)n(-c3c(C)ccnc3C(C)C)c3nc(-c4c(O)cccc4F)c(F)cc23)[C@@H](C)C1 | NCI-H358 | cell growth or viability, ATP luminescence |  |  | IC50 | 44.1 nM |
| Clc1ccccc1C(c1ccccc1)(c1ccccc1)n1ccnc1 | Cryptococcus neoformans | microbial growth |  | clinical isolate | MIC | 4 µg/mL |
| C[C@@H]1[C@H](O)[C@@H](C)/C=C/C=C/C=C/C=C/C=C/C=C/C=C/[C@H](O[C@@H]2O[C@H](C)[C@@H](O)[C@H](N)[C@@H]2O)C[C@@H]2O[C@](O)(C[C@@H](O)C[C@@H](O)[C@H](O)CC[C@@H](O)C[C@@H](O)CC(=O)O[C@H]1C)C[C@H](O)[C@H]2C(=O)O | Nakaseomyces glabratus | microbial growth, broth dilution | ATCC2001 | 24 h | MIC | 4 µg/mL |
| C=CC(=O)NC1CCN(c2ncc3ncnc(Nc4ccc(Oc5ccc6c(c5)ncn6C)c(C)c4)c3n2)CC1 | SNU-182 | cell growth or viability |  |  | EC50 | 0.191 nM |
| C=C(F)C(=O)N1CCN(c2nc(OC[C@@H]3CCCN3C)nc3c2CCN(c2cccc4cccc(Cl)c24)C3)C[C@@H]1CC#N | SW756 | cell growth or viability, ATP luminescence |  |  | IC50 | 888 nM |
| Cc1nn(-c2ccccc2)c2c1C(c1ccc(O)cc1)N(C(=O)c1ccncc1)N2 (stereo not shown) | Cryptococcus neoformans | microbial growth |  | clinical isolate | MIC | > 100 µg/mL |
| CC(C)=CCC/C(C)=C/CO | Cryptococcus neoformans | microbial killing, broth dilution |  | clinical isolate | MFC | 800 µg/mL (≈ 5.19 mM) |
